# Runt-CBFb FRET: inhibitors of RUNX1 Runt–CBFb binding, primary screen, biochemical, FRET, Cerulean-Runt, Venus-CBFb, uHTS; Cerulean-Runt/Venus-CBFb FRET ratio 530/480, 1 h; Runt-related transcription factor 1 (Homo sapiens) + Core-binding factor subunit beta …; AID 1496, 2009; 0.46% of 220,000 active; inhibition, % at 20 µM;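 active = inhibition over about 50% at 20 µM in the single-dose screen, limit read from the data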;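 note: 0% = DMSO wells and 100% = excess unlabeled CBFb competitor control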
# Target sequence (Q01196 whole entry, looked up): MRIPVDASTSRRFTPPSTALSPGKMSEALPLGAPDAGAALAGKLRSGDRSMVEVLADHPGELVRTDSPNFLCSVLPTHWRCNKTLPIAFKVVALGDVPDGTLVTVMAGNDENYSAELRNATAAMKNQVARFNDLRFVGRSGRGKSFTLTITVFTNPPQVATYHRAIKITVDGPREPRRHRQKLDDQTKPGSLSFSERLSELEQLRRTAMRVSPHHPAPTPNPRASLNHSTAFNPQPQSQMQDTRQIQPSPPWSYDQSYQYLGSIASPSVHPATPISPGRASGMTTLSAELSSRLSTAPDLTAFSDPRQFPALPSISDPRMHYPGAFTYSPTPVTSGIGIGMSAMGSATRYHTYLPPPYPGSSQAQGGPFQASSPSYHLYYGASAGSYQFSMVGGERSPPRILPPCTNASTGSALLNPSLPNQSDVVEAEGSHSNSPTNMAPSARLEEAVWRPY
# Target sequence (Q13951 whole entry, looked up): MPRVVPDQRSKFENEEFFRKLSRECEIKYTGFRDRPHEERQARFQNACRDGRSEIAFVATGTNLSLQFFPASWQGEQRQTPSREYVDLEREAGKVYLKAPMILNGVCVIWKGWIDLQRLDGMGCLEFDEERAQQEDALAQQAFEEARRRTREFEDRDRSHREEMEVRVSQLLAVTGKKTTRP
#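 Measured by: fluorescence energy transfer, 422 nm excitation, 530/480 nm emission; Assay system: Cerulean-Runt domain; Medium: Tris pH 7.5 buffer with BSA; Measure: loss of energy transfer signal; Controls: 5 µM unlabeled CBFb as full-inhibition high control; Incubation: protein complex preformed 1 h, compound exposure 1 h, room temperature, dark.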
# VIM-2 inhibitor: VIM-2 metallo-beta-lactamase inhibitors, primary screen, biochemical, epi-absorbance readout, Pseudomonas aeruginosa enzyme. 0.89% of 290,000 active. purified VIM-2, nitrocefin hydrolysis, epi-absorbance fluorescence. AID 1527, 2009. inhibition, % at 5.6 µM;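 active = inhibition above the mean of all tested compounds plus 3 SD, cutoff set per screening run, cut at about 7.5% in these data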;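 note: red hydrolysis product quenches plate fluorescence so inhibitors raise well fluorescence; 0% = enzyme with DMSO and 100% = DMSO without enzyme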
# RanGTP-Imp inh: inhibitors of RanGTP-importin-beta interaction, primary screen, biochemical, FRET, CFP-Ran, YFP-importin-beta, homogeneous. cell-free CFP-Ran/YFP-importin-beta FRET ratio. 1.1% of 300,000 active. inhibition, % (no concentration beside the values);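 active = more than half of the replicate wells show a fall in the fluorescence ratio signal beyond about 16%, limit read from the data, passing the limit was not always enough; inconclusive = exactly half of the replicate wells pass the set limit; inactive = fewer than half of replicates pass the limit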;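 note: 0% = DMSO wells and 100% = Ran loaded with GDP instead of GTP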
# IMP-1 inhibitor: IMP-1 metallo-beta-lactamase inhibitors, primary screen, biochemical, epi-absorbance readout, Pseudomonas aeruginosa enzyme. metallo-beta-lactamase IMP-1 (Pseudomonas aeruginosa). purified IMP-1, nitrocefin hydrolysis, epi-absorbance fluorescence. inhibition, % at 5.6 µM. 0.45% of 290,000 active. AID 1556, 2009;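 active = inhibition above the mean plus 3 SD of all compounds in the same screening run, cut at about 4.5% in these data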;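 note: 0% = IMP-1 with DMSO and 100% = DMSO wells lacking enzyme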
#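 System: purified IMP-1; amount: IMP-1 0.2 nM before substrate addition; compound: single dose, 5.6 µM; times: 25 °C, 15 min preincubation, 25 min reaction; signal: Epi-absorbance via hydrolysed-nitrocefin quenching of white-plate fluorescence, 480/530 nm, EDTA stop; benchmarks: DMSO with and without IMP-1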
# Runt-SMMHC FRET: inhibitors of RUNX1 Runt–CBFb-SMMHC binding, primary screen, biochemical, FRET, Cerulean-Runt, Venus-CBFb-SMMHC, uHTS; Runt-related transcription factor 1 (Homo sapiens) + Core-binding factor subunit beta …; Cerulean-Runt/Venus-CBFb-SMMHC FRET ratio 530/480, 1 h; inhibition, % at 20 µM; 0.74% of 220,000 active;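 active = mean inhibition across duplicate retests at 20 µM reaching about 50%, limit read from the data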;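 note: 0% = DMSO wells and 100% = wells with excess untagged CBFb-SMMHC; inhibitors lower the FRET ratio by blocking Runt binding to CBFb-SMMHC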
# * hit, by the source's call; ? = inconclusive; / = no result given. An excerpt weighted towards active compounds, which were near 2.6% of everything screened.
SMILES,Runt-CBFb FRET,VIM-2 inhibitor,RanGTP-Imp inh,IMP-1 inhibitor,Runt-SMMHC FRET
CN(CC(=O)Nc1cccc2ccccc12)C(=O)c1cccc(S(=O)(=O)N(C)C)c1,0.6,-2.5,0.7,-2.8,2.2
Cc1ccc(NC(=O)CCc2c(C)nc3ncnn3c2C)nc1,-3.3,1.4,2.1,5.2*,0.5
Cc1ccc(N(CC(=O)NC2CC2)S(=O)(=O)c2ccccc2)c(C)c1,/,1.1,0.8,2.2,/
C#CCOc1ccc(C2C3=C(CC(C)(C)CC3=O)N(CC(=O)O)C3=C2C(=O)CC(C)(C)C3)cc1,/,-3.3,162.1*,-2.3,/
O=c1n(Cc2ccccc2F)c2ccccc2n1Cc1ccccc1F,-0.9,-2.4,3.9,-3.5,-2.6
CC(C)=CCC12Oc3cc(O)ccc3C1(O)Oc1cc(O)c([C@H]3C=C(C)CC(c4ccc(O)cc4O)[C@H]3C(=O)c3ccc(O)cc3O)c(O)c1C2=O (stereo not given in full),/,/,-5.2,/,/
CCOc1ccc(CNC(c2ccccc2)c2ccccc2)cc1,/,-2.7,33.3*,-5.5,/
O=C(NCc1ccccc1)/C(=C/c1ccccc1)NC(=O)c1ccco1,/,-2.4,?,-1.7,/
COc1ccc(CCn2c(=N)c(S(=O)(=O)c3ccc(C)cc3)cc3c(=O)n4ccccc4nc32)cc1,/,3.2,2.9,0.5,/
Cc1ccc(NC2=CC(=O)CC(C)(C)C2)cc1C,-0.2,-2.6,1.1,-1.9,2.5
Cc1c(C)n2c(SCC(=O)N3CCOCC3)nnc2[nH]c1=O,/,/,-5.2,/,/
O=C(CN1CCC(n2cnc3cc(F)ccc32)CC1)Nc1ccccc1Br,4.1,9.8*,-1.1,-2.0,-0.6
N#Cc1cc2c(=O)n3ccccc3nc2n(-c2ccccc2Cl)c1=O,3.0,1.6,135.9*,-1.1,89.6*
COc1cccc(C(=O)Oc2c(CN3CCOCC3)cc(Cl)c3cccnc23)c1,-1.3,-0.3,11.5,-1.8,2.3
NNC(=O)[C@H](Cc1ccccc1)NC(=O)Nc1ccc2c(c1)OCCO2,-0.6,-4.7,2.1,-4.4,3.1
O=C(CSc1nnc(NC(=O)c2cccc(Cl)c2)s1)NCC1CCCO1 (stereo not given),/,8.6*,-1.1,-2.1,/
COc1ccc(S(=O)(=O)NNc2nc(C)cc(C)n2)cc1Br,/,/,-0.4,/,/
c1ccc(-c2nc(N3CCNCC3)nc3ccccc23)cc1,20.3,0.2,13.0,-1.4,40.7
CC(=O)Nc1ccc(C2=NN(c3ccccc3)C(c3cccs3)C2)cc1 (stereo not given),22.8,-2.6,1.0,-0.1,54.6*
CCCOC(=O)c1ccc(NC(=O)c2c(Cl)ccc(Cl)c2OC)cc1,2.4,-1.6,30.6*,-1.2,5.9
Cc1cccc(N(CC(N)=O)C2SC(=O)N(c3ccccc3)C2=O)c1 (stereo not given),3.6,-2.5,2.8,6.6*,6.0
CCN1/C(=C/C=C/c2oc3ccc(-c4ccccc4)cc3[n+]2CC)Oc2ccc(-c3ccccc3)cc21,-57.8,-1.3,-0.1,4.6*,-265.9
Cc1cc(/C=C2\Cc3ccccc3C2=O)c(C)n1-c1ccccc1,17.0,-0.7,23.5*,-2.3,15.9
CCN1CCN(c2nnc(-c3ccc(F)cc3)c3ccccc23)CC1,/,0.7,-6.3,-1.5,/
CCN=C1S/C(=C\c2cc(OCC)c(O)cc2Br)C(=O)N1CC,-31.1,7.8*,3.9,-0.7,-41.8
SMILES,Runt-CBFb FRET,VIM-2 inhibitor,RanGTP-Imp inh,IMP-1 inhibitor,Runt-SMMHC FRET
CCOc1cc2nc3c4ccccc4n(C)c3nc2cc1OCC,3.6,-1.4,38.1*,-0.8,-39.4
Cc1occc1-c1n[nH]c(=S)n1C,2.4,1.7,2.7,-4.1,1.2
Cc1ccccc1OCC1Cn2c(nc3c2c(=O)n(C)c(=O)n3C)O1 (stereo not given),/,-0.8,4.3,-1.3,/
Cc1ccc(-c2nc3ncccn3c2Nc2ccccc2C)o1,8.9,0.1,-3.5,-0.6,-54.9
Cc1occc1-c1n[nH]c(=S)n1-c1ccccc1,8.6,8.7*,1.8,-5.3,8.9
S=c1[nH]c2ccccc2n2cccc12,2.1,8.7*,-2.4,-3.0,-0.3
COc1ccc(-n2c(=S)[nH]c3cc(C(=O)NCc4ccccc4)ccc3c2=O)c(OC)c1,/,-6.4,-1.7,-4.1,/
COc1cccc(CN(C(=O)Cc2c[nH]c3ccccc23)C(C(=O)NC2CCCCC2)c2ccc(C)o2)c1 (stereo not given),-0.9,-2.4,3.8,22.3*,0.1
Cc1ccc(-c2c(NCCc3ccccc3)c(=O)c2=O)cc1,/,-0.8,?,5.3*,/
COc1cccc(OC)c1C(=O)Nc1ccccc1C(=O)N1CCCCCC1,/,2.0,?,-1.6,/
Cc1cc(C(=O)CN2C(=O)NC3(CCCCC3C)C2=O)c(C)n1Cc1cccs1 (stereo not given),0.5,-3.1,4.2,-2.0,3.9
CCC(C)Sc1ccc([C@@H]2[C@@H]3C(=O)N(C)C(=O)[C@@H]3[C@]3(C(=O)OC)CCCCN23)cc1 (stereo not given in full),/,/,-1.1,/,/
Clc1ccc2[nH]c3c(NCCCN4CCOCC4)ncnc3c2c1,-1.3,9.9*,-0.3,1.6,0.3
Cc1ccc(NC(=O)C2CCN(S(=O)(=O)c3ccc4c(c3)CCCC(=O)N4)CC2)c(Br)c1,/,-2.9,-0.8,-3.8,/
CN1CCN(CCCNCc2cn(CCC#N)c3ccccc23)CC1,/,-0.1,-0.1,-1.9,/
O=C(NNC(=O)c1ccco1)c1csc(N2CCOCC2)n1,/,/,7.7,/,/
O=C(COC(=O)Cc1c(F)cccc1Cl)NC1CCS(=O)(=O)C1 (stereo not given),/,/,4.9,/,/
COc1ccc(-c2nn3c(-c4cccc(C)c4)nnc3s2)cc1OC,/,3.6,1.0,-1.8,/
COc1cc(C2CC(=O)N3CN(Cc4ccco4)CSC3=C2C#N)ccc1OCc1ccccc1 (stereo not given),-1.0,-0.8,0.5,-3.2,27.7
COc1cc(C(=O)/C=C/c2cccnc2)c([N+](=O)[O-])cc1OC,/,/,3.8,/,/
Fc1ccc(-c2n[nH]c(=S)n2-c2ccc3c(c2)OCCO3)cc1,2.5,9.2*,2.6,-0.4,15.9
